T cruzi growth-1 = T. cruzi intracellular proliferation inhibitors, primary screen, cell-based, beta-gal Tulahuen parasites, NIH3T3 host, luminescence; T. cruzi beta-gal in NIH3T3, GalScreen luminescence, 90 h; inhibition, % at 8.34 µM; actives 5.9% (n = 77,000); AID 624255, 2012;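 active = mean inhibition above about 93%, with at least 55% of replicates each passing it, limit read from the data, passing the limit was not always enough; inconclusive = only one of those two conditions holds; inactive = neither condition holds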
IDH1 R132H inh = inhibitors of IDH1 R132H reductase, primary screen, biochemical, plate reader, single point; Isocitrate dehydrogenase [NADP] cytoplasmic (Homo sapiens), O75874; AID 624101, 2012; inhibition, % at 10 µM; actives 0.18% (n = 70,000); diaphorase/resazurin fluorescence, 60 min; in the data active = inhibition above about 34%; inconclusive = no clear call, values can overlap the other calls; inactive = below about 11%
GASC1 inh = inhibitors of GASC-1 (KDM4C) histone demethylase, primary screen, biochemical, single concentration HTS. inhibition, % at 12.5 µM. GST-KDM4C 2-372, H3K9me3 peptide, LANCE TR-FRET. Lysine-specific demethylase 4C (Homo sapiens), Q9H3R0. actives 0.15% (n = 96,000);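 active = mean replicate inhibition above about 25%, with at least 55% of replicates also reaching it, limit read from the data, passing the limit was not always enough; inconclusive = only one of those two conditions met; inactive = neither condition met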
Target sequence (Q9H3R0 2-372 limits assumed): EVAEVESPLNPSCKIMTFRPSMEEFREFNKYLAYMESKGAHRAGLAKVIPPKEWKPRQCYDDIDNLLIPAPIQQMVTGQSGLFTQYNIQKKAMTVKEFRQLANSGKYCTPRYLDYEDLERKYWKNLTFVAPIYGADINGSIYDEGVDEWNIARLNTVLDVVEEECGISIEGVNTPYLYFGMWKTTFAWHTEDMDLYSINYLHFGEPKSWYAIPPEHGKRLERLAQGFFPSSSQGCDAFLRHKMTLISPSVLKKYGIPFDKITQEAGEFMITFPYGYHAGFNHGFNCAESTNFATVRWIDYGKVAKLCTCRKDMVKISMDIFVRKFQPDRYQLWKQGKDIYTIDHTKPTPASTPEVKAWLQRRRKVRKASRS
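Assay system: GST-GASC-1 enzyme fragment 2-372 | Amount: 10 nM enzyme | Medium: HEPES buffer, pH 7.5, plus ascorbate | Reagent: H3K9me3 peptide substrate, Fe(II), 2-oxoglutarate | Doses: Single-point compound screen | Incubation: 30 min demethylation and 1 h detection at room temperature | Measured by: LANCE TR-FRET, excitation 340 nm, emissions 618 and 671 nm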
Pf Dd2 inh = P. falciparum Dd2 growth inhibitors, primary screen, SYBR Green fluorescence, single dose replicates; actives 2.3% (n = 94,000); activity change, % at 10 µM; 72 h; stronger effect = lower value; AID 1159554, 2015; in the data active = activity change below about -80%; inconclusive = no clear call, values can overlap the other calls
T cruzi growth-2 = T. cruzi intracellular proliferation inhibitors, confirmation, cell-based, NIH3T3 host, beta-gal parasite, luminescence, cherry-pick; shares compounds with T cruzi growth-1; T. cruzi beta-gal in NIH3T3, GalScreen luminescence, 90 h; inhibition, % at 8.35 µM; actives 72% (n = 5,600); AID 651739, 2012;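 active = mean replicate inhibition above about 95% and at least 55% of replicates individually reaching it, limit read from the data; inconclusive = only one of the two criteria is met; inactive = neither criterion is met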
T cruzi growth-3 = inhibitors of intracellular T. cruzi replication, confirmation, NIH3T3 host cells, beta-gal parasites, cherry-pick, set 2 | shares compounds with T cruzi growth-1 | T. cruzi beta-gal in NIH3T3, GalScreen luminescence, 90 h | inhibition, % at 2.09 µM | actives 21% (n = 5,600) | AID 651740, 2012;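 active = mean inhibition above about 95%, with at least 55% of replicates also reaching it, limit read from the data; inconclusive = meets just one of the two conditions; inactive = meets neither condition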
3T3 cytotox = cytotoxicity in mouse NIH/3T3 fibroblasts, confirmation, cytotoxicity control for T. cruzi proliferation inhibitor project, cell-based, cherry-pick, single point | shares compounds with T cruzi growth-1 | NIH/3T3 viability, CellTiter-Glo ATP luminescence, 90 h | cytotoxicity (signal decrease), % at 8.35 µM | actives 14% (n = 5,600);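 active = mean signal decrease across replicates above about 35% based on untreated-well scatter, with enough replicates individually passing, limit read from the data; inconclusive = no rule stated though some were filed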
NIH3T3 tox 2 = NIH/3T3 fibroblast cytotoxicity, confirmation, cytotoxicity control, cell-based, cherry-pick, single point, set 2; actives 56% (n = 5,600); inhibition, % at 24.9 µM; shares compounds with T cruzi growth-1; AID 651744, 2012; NIH/3T3 viability, CellTiter-Glo ATP luminescence, 90 h;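 active = mean loss of cell viability signal at or above a set limit, and enough replicates individually reaching it; inconclusive = meets only the mean limit or only the replicate share; inactive = meets neither condition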
Numbers stand for hits; . = inactive; ? = inconclusive; / = no result shown. The list is not random: actives were taken first. Their share in the collection is about 5.8%.

SMILES | T cruzi growth-1 | IDH1 R132H inh | GASC1 inh | Pf Dd2 inh | T cruzi growth-2 | T cruzi growth-3 | 3T3 cytotox | NIH3T3 tox 2
Cc1cccc(-c2ccc([C@H]3[C@@H](CO)N4CCCCN(S(=O)(=O)c5cn(C)cn5)C[C@H]34)cc2)c1 | . | / | . | . | / | / | / | /
CO[C@H]1CN(C)C(=O)c2ccc(NS(=O)(=O)c3cccc(F)c3)cc2OC[C@H](C)N(Cc2cc(F)ccc2F)C[C@H]1C | / | . | . | . | / | / | / | /
C[C@H](CO)N1C[C@H](C)[C@@H](CN(C)Cc2ccccc2)OCCCC[C@H](C)Oc2ccc(NS(=O)(=O)c3ccc(Cl)cc3)cc2C1=O | . | / | . | . | / | / | / | /
C[C@@H]1CN([C@@H](C)CO)S(=O)(=O)c2ccc(C#CCN(C)C)cc2O[C@@H]1CN(C)C(=O)C1CCCCC1 | / | . | . | . | / | / | / | /
CNC[C@H]1Oc2cc(C#Cc3ccccn3)ccc2S(=O)(=O)N([C@H](C)CO)C[C@H]1C | 99 | . | . | . | 109 | . | . | .
CNC[C@@H]1OCCCC[C@@H](C)Oc2ccc(NC(=O)Nc3ccc(C(F)(F)F)cc3)cc2C(=O)N([C@@H](C)CO)C[C@H]1C | ? | / | . | . | . | . | . | .
O=C(NCCCn1ccnc1)c1cc(-c2ccc(Br)cc2)nc2ccccc12 | / | 42 | / | / | / | / | / | /
COc1ccc2c3c([nH]c2c1)[C@H](CO)N(C(C)=O)CC31CN(C(=O)c2ccc3c(c2)OCO3)C1 | / | / | . | . | / | / | / | /
Cc1ccc(S(=O)(=O)N(C)C[C@H]2OCCCC[C@H](C)Oc3ccc(NS(=O)(=O)c4ccc(Cl)cc4)cc3C(=O)N([C@@H](C)CO)C[C@@H]2C)cc1 | 93.2 | . | . | . | 108.6 | 106.6 | . | .
COc1ccc(NC(=O)N(C)C[C@H]2Oc3cc(-c4ccc(C)cc4)ccc3S(=O)(=O)N([C@H](C)CO)C[C@H]2C)cc1 | 102.0 | . | . | . | 103.5 | . | . | .
C[C@H](CO)N1C[C@H](C)[C@@H](CN(C)C(=O)Nc2cccc3ccccc23)Oc2c(NC(=O)Nc3ccc(C(F)(F)F)cc3)cccc2C1=O | 97 | / | . | . | 104 | . | . | 103
C[C@@H]1CN([C@H](C)CO)C(=O)c2c(c3ccccc3n2C)-c2ccccc2CO[C@H]1CN(C)Cc1ccccc1C(F)(F)F | / | / | . | . | / | / | / | /
C[C@@H]1CN([C@@H](C)CO)C(=O)c2cc(NC(=O)Nc3ccc(C(F)(F)F)cc3)ccc2O[C@@H](C)CCCCO[C@H]1CN(C)S(=O)(=O)c1cccs1 | 100 | / | . | . | 105 | 112 | . | .
CCCNC(=O)[C@H]1[C@H](CO)[C@H]2Cn3c(ccc(-c4cccc(F)c4)c3=O)[C@@H]1N2C(C)=O | . | / | . | . | / | / | / | /
C[C@@H]1CCCCO[C@@H](CN(C)Cc2ccc(C(=O)Nc3ccccc3N)cc2)[C@@H](C)CN([C@H](C)CO)C(=O)c2cc(NS(=O)(=O)c3cccs3)ccc2O1 | / | / | . | ? | / | / | / | /
C[C@@H]1CN([C@@H](C)CO)C(=O)Cc2cc(NC(=O)Nc3cccc4ccccc34)ccc2O[C@H]1CN(C)Cc1ccc2c(c1)OCO2 | 109 | . | . | . | 110 | . | . | .
CNC[C@H]1Oc2cc(C#Cc3ccncc3)ccc2S(=O)(=O)N([C@@H](C)CO)C[C@@H]1C | / | . | . | . | / | / | / | /
COc1ccc(S(=O)(=O)Nc2ccc3c(c2)C(=O)N([C@@H](C)CO)C[C@H](C)[C@@H](CN(C)S(=O)(=O)c2cccs2)OCCCC[C@@H](C)O3)cc1 | 109 | . | . | . | 103 | . | . | .
